Measurements as given in the M2OR odorant receptor database.
Where a chain is given by its changes, count along the chain named.

What was measured:
Conditions in all cases: stereoisomer not certain
OR2A7 (Homo sapiens) = target: T1, OR2A7 (Homo sapiens) (UniProt Q96R45)
T1 sequence (whole entry): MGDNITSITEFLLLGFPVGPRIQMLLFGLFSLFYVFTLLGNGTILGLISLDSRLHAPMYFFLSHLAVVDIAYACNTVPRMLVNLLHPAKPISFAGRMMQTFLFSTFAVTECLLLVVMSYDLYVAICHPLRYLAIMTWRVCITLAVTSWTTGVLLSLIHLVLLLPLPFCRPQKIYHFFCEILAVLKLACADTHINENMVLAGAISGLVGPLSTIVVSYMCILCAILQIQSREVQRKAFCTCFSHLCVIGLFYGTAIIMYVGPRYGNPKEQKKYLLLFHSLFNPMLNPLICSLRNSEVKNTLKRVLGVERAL
How it was run: (§1)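 Values were gathered from published papers (main text and supplementary material), with extra details requested from the original authors when needed, and checked for typos and inconsistencies. Each receptor–molecule pair is called responsive (active) if the original authors judged the measured signal statistically different from baseline, and non-responsive (inactive) otherwise. Assay methods varied by source, often transient mammalian cell-line luciferase assays. Recorded details include cell line, G-protein, co-transfected protein and tags.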

OR2A12 (Homo sapiens) = target: T2, OR2A12 (Homo sapiens) (UniProt Q8NGT7)
T2 sequence (whole entry): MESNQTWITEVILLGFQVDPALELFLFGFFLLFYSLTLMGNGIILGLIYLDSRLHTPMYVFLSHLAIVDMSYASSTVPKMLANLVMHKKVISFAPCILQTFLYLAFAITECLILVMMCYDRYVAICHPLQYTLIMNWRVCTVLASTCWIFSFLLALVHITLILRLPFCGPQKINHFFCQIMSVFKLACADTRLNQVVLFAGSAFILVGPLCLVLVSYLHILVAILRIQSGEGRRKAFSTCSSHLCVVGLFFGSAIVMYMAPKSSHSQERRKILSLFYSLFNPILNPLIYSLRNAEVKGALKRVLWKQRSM
How it was run: as §1

OR2A14 (Homo sapiens) = target: T3, OR2A14 (Homo sapiens) (UniProt Q96R47)
T3 sequence (whole entry): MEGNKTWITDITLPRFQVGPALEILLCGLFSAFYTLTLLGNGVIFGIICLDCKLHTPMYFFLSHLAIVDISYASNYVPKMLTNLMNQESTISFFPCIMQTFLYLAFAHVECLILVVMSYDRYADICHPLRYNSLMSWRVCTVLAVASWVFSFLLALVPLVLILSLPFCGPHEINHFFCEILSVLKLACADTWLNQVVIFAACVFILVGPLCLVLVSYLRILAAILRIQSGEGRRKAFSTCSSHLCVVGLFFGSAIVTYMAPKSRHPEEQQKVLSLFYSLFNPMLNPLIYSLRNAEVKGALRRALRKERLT
How it was run: as §1

OR2A2 (Homo sapiens) = target: T4, OR2A2 (Homo sapiens) (UniProt Q6IF42)
T4 sequence (whole entry): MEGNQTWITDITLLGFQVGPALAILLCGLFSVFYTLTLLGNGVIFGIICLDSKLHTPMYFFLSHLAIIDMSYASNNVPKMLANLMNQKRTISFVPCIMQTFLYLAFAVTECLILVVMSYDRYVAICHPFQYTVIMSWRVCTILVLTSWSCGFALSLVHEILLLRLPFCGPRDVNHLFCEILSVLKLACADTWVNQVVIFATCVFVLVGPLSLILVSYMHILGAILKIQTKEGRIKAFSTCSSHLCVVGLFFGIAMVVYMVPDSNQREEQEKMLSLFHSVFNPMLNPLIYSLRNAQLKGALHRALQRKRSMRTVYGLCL
How it was run: as §1

OR2A25 (Homo sapiens) = target: T5, OR2A25 (Homo sapiens) (UniProt A4D2G3)
T5 sequence (whole entry): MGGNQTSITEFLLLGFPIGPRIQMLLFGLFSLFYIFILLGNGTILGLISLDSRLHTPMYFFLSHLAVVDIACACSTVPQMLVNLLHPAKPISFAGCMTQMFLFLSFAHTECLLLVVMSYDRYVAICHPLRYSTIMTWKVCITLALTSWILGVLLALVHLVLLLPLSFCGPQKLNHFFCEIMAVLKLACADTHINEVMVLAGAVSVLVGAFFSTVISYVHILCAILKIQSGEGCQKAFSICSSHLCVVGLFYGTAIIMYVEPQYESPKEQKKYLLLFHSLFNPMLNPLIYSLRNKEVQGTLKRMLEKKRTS
How it was run: as §1

OR2A4 (Homo sapiens) = target: T6, OR2A4 (Homo sapiens) (UniProt O95047)
T6 sequence (whole entry): T1 sequence (whole entry) with T9R, C238R, F250V
How it was run: as §1

OR2A5 (Homo sapiens) = target: T7, OR2A5 (Homo sapiens) (UniProt Q96R48)
T7 sequence (whole entry): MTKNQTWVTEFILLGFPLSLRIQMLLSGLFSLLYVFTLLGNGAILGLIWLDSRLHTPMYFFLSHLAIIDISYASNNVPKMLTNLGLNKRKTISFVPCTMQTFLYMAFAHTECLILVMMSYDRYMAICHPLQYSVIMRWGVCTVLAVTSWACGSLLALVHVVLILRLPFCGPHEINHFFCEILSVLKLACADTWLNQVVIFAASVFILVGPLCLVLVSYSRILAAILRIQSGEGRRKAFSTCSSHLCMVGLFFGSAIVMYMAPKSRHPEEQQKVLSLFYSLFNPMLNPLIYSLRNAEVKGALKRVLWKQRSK
How it was run: as §1

OR2AE1 (Homo sapiens) = target: T8, OR2AE1 (Homo sapiens) (UniProt Q8NHA4)
T8 sequence (whole entry): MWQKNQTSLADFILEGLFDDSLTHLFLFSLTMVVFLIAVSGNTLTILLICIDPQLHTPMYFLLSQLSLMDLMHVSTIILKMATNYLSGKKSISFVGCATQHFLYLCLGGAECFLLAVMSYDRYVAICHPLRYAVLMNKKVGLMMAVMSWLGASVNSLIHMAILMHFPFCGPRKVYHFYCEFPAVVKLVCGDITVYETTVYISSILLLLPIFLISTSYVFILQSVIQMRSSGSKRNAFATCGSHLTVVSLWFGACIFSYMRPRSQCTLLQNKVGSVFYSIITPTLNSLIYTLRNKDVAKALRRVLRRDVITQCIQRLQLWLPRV
How it was run: as §1

OR2AG1 (Homo sapiens) = target: T9, OR2AG1 (Homo sapiens) (UniProt Q9H205)
T9 sequence (whole entry): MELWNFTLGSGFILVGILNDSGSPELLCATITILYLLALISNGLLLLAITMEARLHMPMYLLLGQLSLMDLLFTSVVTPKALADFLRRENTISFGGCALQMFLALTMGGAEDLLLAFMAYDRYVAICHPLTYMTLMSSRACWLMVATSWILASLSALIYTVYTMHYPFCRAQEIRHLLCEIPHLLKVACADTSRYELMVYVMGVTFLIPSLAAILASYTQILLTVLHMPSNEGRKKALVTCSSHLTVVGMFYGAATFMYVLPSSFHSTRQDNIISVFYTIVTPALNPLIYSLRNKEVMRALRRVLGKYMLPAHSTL
How it was run: as §1

OR2AG2 (Homo sapiens) = target: T10, OR2AG2 (Homo sapiens) (UniProt A6NM03)
T10 sequence (whole entry): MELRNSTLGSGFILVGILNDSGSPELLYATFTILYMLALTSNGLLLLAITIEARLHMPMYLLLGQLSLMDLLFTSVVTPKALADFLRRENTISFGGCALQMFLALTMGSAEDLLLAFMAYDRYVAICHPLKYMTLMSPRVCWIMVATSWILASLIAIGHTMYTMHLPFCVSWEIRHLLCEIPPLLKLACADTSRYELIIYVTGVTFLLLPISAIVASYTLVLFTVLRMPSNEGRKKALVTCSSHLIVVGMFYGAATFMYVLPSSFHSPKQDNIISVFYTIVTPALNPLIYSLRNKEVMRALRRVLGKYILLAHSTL
How it was run: as §1

OR2AJ1 (Homo sapiens) = target: T11, OR2AJ1 (Homo sapiens) (UniProt Q8NGZ0)
T11 sequence (whole entry): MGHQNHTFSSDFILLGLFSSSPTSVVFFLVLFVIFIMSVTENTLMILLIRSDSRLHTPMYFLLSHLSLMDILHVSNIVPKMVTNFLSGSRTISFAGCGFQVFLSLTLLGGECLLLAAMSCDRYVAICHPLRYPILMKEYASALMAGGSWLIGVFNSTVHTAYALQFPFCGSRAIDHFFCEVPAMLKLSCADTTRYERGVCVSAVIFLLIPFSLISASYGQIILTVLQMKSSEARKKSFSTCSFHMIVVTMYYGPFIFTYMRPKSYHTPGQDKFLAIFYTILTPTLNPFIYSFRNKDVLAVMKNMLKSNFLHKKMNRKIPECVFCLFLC
How it was run: as §1

OR2AK2 (Homo sapiens) = target: T12, OR2AK2 (Homo sapiens) (UniProt Q8NG84)
T12 sequence (whole entry): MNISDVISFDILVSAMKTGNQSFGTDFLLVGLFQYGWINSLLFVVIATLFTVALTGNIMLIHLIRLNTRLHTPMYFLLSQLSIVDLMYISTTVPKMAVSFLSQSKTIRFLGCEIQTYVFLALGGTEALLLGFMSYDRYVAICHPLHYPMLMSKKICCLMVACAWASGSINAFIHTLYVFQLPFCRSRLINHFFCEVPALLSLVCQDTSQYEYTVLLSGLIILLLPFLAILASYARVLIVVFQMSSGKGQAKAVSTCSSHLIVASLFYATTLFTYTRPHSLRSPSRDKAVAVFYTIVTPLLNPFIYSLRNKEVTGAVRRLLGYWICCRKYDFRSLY
How it was run: as §1

OR2AP1 (Homo sapiens) = target: T13, OR2AP1 (Homo sapiens) (UniProt Q8NGE2)
T13 sequence (whole entry): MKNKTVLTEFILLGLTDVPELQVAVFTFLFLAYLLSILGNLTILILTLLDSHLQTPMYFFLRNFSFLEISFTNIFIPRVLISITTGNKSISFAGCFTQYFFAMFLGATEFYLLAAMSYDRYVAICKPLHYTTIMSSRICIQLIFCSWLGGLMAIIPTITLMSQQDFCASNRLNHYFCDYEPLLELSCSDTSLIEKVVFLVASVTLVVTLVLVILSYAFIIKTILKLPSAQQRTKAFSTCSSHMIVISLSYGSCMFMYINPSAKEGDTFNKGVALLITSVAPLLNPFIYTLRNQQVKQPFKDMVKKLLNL
How it was run: as §1

OR2AT4 (Homo sapiens) = target: T14, OR2AT4 (Homo sapiens) (UniProt A6NND4)
T14 sequence (whole entry): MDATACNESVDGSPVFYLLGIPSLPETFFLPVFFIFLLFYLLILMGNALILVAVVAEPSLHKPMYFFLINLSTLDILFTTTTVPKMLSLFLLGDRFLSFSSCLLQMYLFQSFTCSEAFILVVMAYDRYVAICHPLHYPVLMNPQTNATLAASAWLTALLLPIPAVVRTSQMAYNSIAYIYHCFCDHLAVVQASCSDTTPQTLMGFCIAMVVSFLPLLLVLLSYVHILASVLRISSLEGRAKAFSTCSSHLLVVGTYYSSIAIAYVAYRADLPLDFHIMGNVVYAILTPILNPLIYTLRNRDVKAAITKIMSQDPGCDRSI
How it was run: as §1

OR2B11 (Homo sapiens) = target: T15, OR2B11 (Homo sapiens) (UniProt Q5JQS5)
T15 sequence (whole entry): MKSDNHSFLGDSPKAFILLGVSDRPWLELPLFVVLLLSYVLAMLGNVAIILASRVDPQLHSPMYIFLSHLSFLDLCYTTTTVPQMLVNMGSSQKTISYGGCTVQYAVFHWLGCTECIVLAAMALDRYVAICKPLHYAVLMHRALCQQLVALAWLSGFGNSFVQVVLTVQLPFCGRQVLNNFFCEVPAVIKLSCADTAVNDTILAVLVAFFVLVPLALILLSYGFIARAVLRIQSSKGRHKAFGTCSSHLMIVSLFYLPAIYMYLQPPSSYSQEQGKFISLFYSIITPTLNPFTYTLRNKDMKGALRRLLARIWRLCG
How it was run: as §1

OR2B2 (Homo sapiens) = target: T16, OR2B2 (Homo sapiens) (UniProt Q9GZK3)
T16 sequence (whole entry): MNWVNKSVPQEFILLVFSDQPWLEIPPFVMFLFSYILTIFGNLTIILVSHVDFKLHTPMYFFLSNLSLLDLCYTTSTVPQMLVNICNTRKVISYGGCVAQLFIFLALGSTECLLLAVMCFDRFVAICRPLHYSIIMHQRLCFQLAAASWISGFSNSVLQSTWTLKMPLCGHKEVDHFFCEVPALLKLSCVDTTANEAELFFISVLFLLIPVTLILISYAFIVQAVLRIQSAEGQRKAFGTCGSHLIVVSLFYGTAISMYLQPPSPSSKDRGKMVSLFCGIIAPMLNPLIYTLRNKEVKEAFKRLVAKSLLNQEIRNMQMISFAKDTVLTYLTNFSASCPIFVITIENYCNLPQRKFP
How it was run: as §1

OR2A1 T73A R74C S168C = test system: T17, OR2A1 T73A R74C S168C
T17 sequence (whole entry): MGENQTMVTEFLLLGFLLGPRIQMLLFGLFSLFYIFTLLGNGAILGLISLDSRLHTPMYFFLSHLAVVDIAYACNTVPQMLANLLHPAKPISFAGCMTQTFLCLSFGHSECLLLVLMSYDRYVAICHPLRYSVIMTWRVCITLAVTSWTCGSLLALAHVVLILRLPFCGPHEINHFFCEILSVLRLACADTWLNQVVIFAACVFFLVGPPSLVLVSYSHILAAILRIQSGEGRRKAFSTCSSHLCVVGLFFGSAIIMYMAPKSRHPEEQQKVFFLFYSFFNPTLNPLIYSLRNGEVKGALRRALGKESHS
How it was run: as §1

OR2A2 = test system: T18, OR2A2
T18 sequence (whole entry): T4 sequence (whole entry) with F280L
How it was run: as §1

OR2A5 I126V A202S A255T = test system: T19, OR2A5 I126V A202S A255T
T19 sequence (whole entry): T7 sequence (whole entry) with I126V, A202S, A255T
How it was run: as §1

OR2A7 = test system: T20, OR2A7
T20 sequence (whole entry): T1 sequence (whole entry) with T9R
How it was run: as §1

Measured: odorant receptor agonist call

CC1=CCC2CC1C2(C)C (configuration not stated)
active: OR2A7 (Homo sapiens)

CC1CCCCCCCCCCCCC(=O)C1 (configuration not stated)
not listed: OR2A1 T73A R74C S168C | OR2A2 | OR2A5 I126V A202S A255T | OR2A7
inactive: all other assays above

CC1=C(O)C(=O)C(C)O1 (configuration not stated)
not listed: OR2AJ1 (Homo sapiens)
inactive: all other assays above

CCCCCCCCCCCC(=O)OC
inactive: OR2A7 (Homo sapiens)

CCC(S)C(C)CO (configuration not stated)
not listed: OR2A1 T73A R74C S168C | OR2A2 | OR2A5 I126V A202S A255T | OR2A7
inactive: all other assays above

CC1=C(O)C(=O)OC1C (configuration not stated)
not listed: OR2AJ1 (Homo sapiens)
inactive: all other assays above
